Measured values published in ChEMBL document CHEMBL3046036, “Bioactivity of the fungal metabolite (8R,16R)-(-)-pyrenophorin on graminaceous plants” (J Agric Food Chem, 2005).
Activity calls are given as the source filed them. No cut-off for these calls is given here.

Assays:
Hordeum vulgare [1] = experiment: Effect on chlorophyll content in Hordeum vulgare (barley) assessed as chlorophyll dissipation rate at 20 degC and 12 hr photoperiod at 320 uM relative to control; format: ADME, organism-based; settings: in vivo
Method in brief: (§1)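 Leaf sections were treated with 320 µM metabolite and incubated in the dark at 20 °C, with 16 tubes per treatment. Every 12 h, segments from one tube were split into four tubes and extracted in DMSO at 65 °C for 30 min. Extracts were read at A665, tissue was dried at 105 °C and weighed, and chlorophyll was expressed as A665 per g dry weight.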

Triticum aestivum [2] = experiment: Effect on chlorophyll content in Triticum aestivum (wheat) assessed as chlorophyll dissipation rate at 20 degC and 12 hr photoperiod at 320 uM relative to control; format: ADME, organism-based; settings: in vivo; method in brief: as §1
Avena sativa [3] = experiment: Effect on chlorophyll content in Avena sativa assessed as chlorophyll dissipation rate at 20 degC and 12 hr photoperiod at 320 uM relative to control; format: ADME, organism-based; settings: in vivo; method in brief: as §1
Avena fatua [4] = experiment: Effect on chlorophyll content in Avena fatua assessed as chlorophyll dissipation rate at 20 degC and […] at 320 uM relative to control; format: ADME, organism-based; settings: in vivo; method in brief: as §1
Avena sterilis [5] = experiment: Effect on chlorophyll content in Avena sterilis assessed as chlorophyll dissipation rate at 20 degC and […] at 320 uM relative to control; format: ADME, organism-based; settings: in vivo; method in brief: as §1
Hordeum vulgare [6] = experiment: Phytotoxicity against Hordeum vulgare (barley) root growth at 20 degC and 12 hr photoperiod at 1000 uM; format: organism-based; settings: in vivo
Triticum aestivum [7] = experiment: Phytotoxicity against Triticum aestivum (wheat) root growth at 20 degC and 12 hr photoperiod at 1000 uM; format: organism-based; settings: in vivo
Avena sativa [8] = experiment: Phytotoxicity against Avena sativa root growth at 20 degC and 12 hr photoperiod at 1000 uM; format: organism-based; settings: in vivo
Avena fatua [9] = experiment: Phytotoxicity against Avena fatua root growth at 20 degC and 12 hr photoperiod at 1000 uM; format: organism-based; settings: in vivo
Avena sterilis [10] = experiment: Phytotoxicity against Avena sterilis root growth at 20 degC and 12 hr photoperiod at 1000 uM; format: organism-based; settings: in vivo
Hordeum vulgare [11] = experiment: Inhibition of Hordeum vulgare (barley) root growth at 20 degC and 12 hr photoperiod at > 51 uM; format: functional, organism-based
Method in brief: (§2)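 Pregerminated seeds were exposed in tubes to aqueous metabolite and kept in a growth chamber at 20 °C with a 12-h photoperiod. Main root length was measured after 120 h.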

Triticum aestivum [12] = experiment: Inhibition of Triticum aestivum (wheat) root growth at 20 degC and 12 hr photoperiod at > 51 uM; format: functional, organism-based
Avena sativa [13] = experiment: Inhibition of Avena sativa root growth at 20 degC and 12 hr photoperiod at > 51 uM; format: functional, organism-based; method in brief: as §2
Avena fatua [14] = experiment: Inhibition of Avena fatua root growth at 20 degC and 12 hr photoperiod at > 51 uM; format: functional, organism-based; method in brief: as §2
Avena sterilis [15] = experiment: Inhibition of Avena sterilis root growth at 20 degC and 12 hr photoperiod at > 51 uM; format: functional, organism-based; method in brief: as §2
Hordeum vulgare [16] = experiment: Inhibition of Hordeum vulgare (barley) root growth at 20 degC and 12 hr photoperiod at 31 to 50 uM; format: functional, organism-based; method in brief: as §2
Triticum aestivum [17] = experiment: Inhibition of Triticum aestivum (wheat) root growth at 20 degC and 12 hr photoperiod at 31 to 50 uM; format: functional, organism-based
Avena sativa [18] = experiment: Inhibition of Avena sativa root growth at 20 degC and 12 hr photoperiod at 31 to 50 uM; format: functional, organism-based; method in brief: as §2
Avena fatua [19] = experiment: Inhibition of Avena fatua root growth at 20 degC and 12 hr photoperiod at 31 to 50 uM; format: functional, organism-based; method in brief: as §2
Hordeum vulgare [20] = experiment: Enhancement of Hordeum vulgare (barley) root growth at 20 degC and 12 hr photoperiod at 10 to 30 uM; format: functional, organism-based; method in brief: as §2
Avena sterilis [21] = experiment: Inhibition of Avena sterilis root growth at 20 degC and 12 hr photoperiod at 31 to 50 uM; format: functional, organism-based; method in brief: as §2
Triticum aestivum [22] = experiment: Enhancement of Triticum aestivum (wheat) root growth at 20 degC and 12 hr photoperiod at 10 to 30 uM; format: functional, organism-based; method in brief: as §2
Avena sativa [23] = experiment: Enhancement of Avena sativa root growth at 20 degC and 12 hr photoperiod at 10 to 30 uM; format: functional, organism-based; method in brief: as §2
Avena fatua [24] = experiment: Enhancement of Avena fatua root growth at 20 degC and 12 hr photoperiod at 10 to 30 uM; format: functional, organism-based; method in brief: as §2
Avena sterilis [25] = experiment: Enhancement of Avena sterilis root growth at 20 degC and 12 hr photoperiod at 10 to 30 uM; format: functional, organism-based; method in brief: as §2
Hordeum vulgare [26] = experiment: Inhibition of Hordeum vulgare (barley) seed germination at 20 degC at 640 uM (reference value: 0%); format: functional
Hordeum vulgare [27] = experiment: Inhibition of Hordeum vulgare (barley) seed germination at 20 degC at 200 uM (reference value: 0%); format: functional
Hordeum vulgare [28] = experiment: Inhibition of Hordeum vulgare (barley) seed germination at 20 degC at 320 uM (reference value: 0%); format: functional
Hordeum vulgare [29] = experiment: Inhibition of Hordeum vulgare (barley) seed germination at 20 degC at 100 uM (reference value: 0%); format: functional
Hordeum vulgare [30] = experiment: Inhibition of Hordeum vulgare (barley) seed germination at 20 degC at 90 uM (reference value: 0%); format: functional
Hordeum vulgare [31] = experiment: Inhibition of Hordeum vulgare (barley) seed germination at 20 degC at 80 uM (reference value: 0%); format: functional
Hordeum vulgare [32] = experiment: Inhibition of Hordeum vulgare (barley) seed germination at 20 degC at 70 uM (reference value: 0%); format: functional
Hordeum vulgare [33] = experiment: Inhibition of Hordeum vulgare (barley) seed germination at 20 degC at 60 uM (reference value: 0%); format: functional
Hordeum vulgare [34] = experiment: Inhibition of Hordeum vulgare (barley) seed germination at 20 degC at 10 to 50 uM (reference value: 0%); format: functional
Triticum aestivum [35] = experiment: Inhibition of Triticum aestivum (wheat) seed germination at 20 degC at 640 uM (reference value: 0%); format: functional

C[C@@H]1CCC(=O)/C=C/C(=O)O[C@H](C)CCC(=O)/C=C/C(=O)O1 [(8R,16R)-(-)-pyrenophorin]
Ratio (Hordeum vulgare [1]): 1.4
Ratio (Triticum aestivum [2]): 1.4
Ratio (Avena sativa [3]): 1.4
Ratio (Avena fatua [4]): 1.4
Ratio (Avena sterilis [5]): 1.4
Activity (Hordeum vulgare [6]): Non-toxic
Activity (Triticum aestivum [7]): Non-toxic
Activity (Avena sativa [8]): Non-toxic
Activity (Avena fatua [9]): Non-toxic
Activity (Avena sterilis [10]): Non-toxic
inhibition (Hordeum vulgare [11]): Active
inhibition (Triticum aestivum [12]): Active
inhibition (Avena sativa [13]): Active
inhibition (Avena fatua [14]): Active
inhibition (Avena sterilis [15]): Active
inhibition (Hordeum vulgare [16]): inactive
inhibition (Triticum aestivum [17]): inactive
inhibition (Avena sativa [18]): inactive
inhibition (Avena fatua [19]): inactive
Activity (Hordeum vulgare [20]): Active
inhibition (Avena sterilis [21]): inactive
Activity (Triticum aestivum [22]): Active
Activity (Avena sativa [23]): Active
Activity (Avena fatua [24]): Active
Activity (Avena sterilis [25]): Active
inhibition at 640 µM (Hordeum vulgare [26]): 100%
inhibition at 200 µM (Hordeum vulgare [27]): 99%
inhibition at 320 µM (Hordeum vulgare [28]): 100%
inhibition at 100 µM (Hordeum vulgare [29]): 95.4%
inhibition at 90 µM (Hordeum vulgare [30]): 88.2%
inhibition at 80 µM (Hordeum vulgare [31]): 87.7%
inhibition at 70 µM (Hordeum vulgare [32]): 67.5%
inhibition at 60 µM (Hordeum vulgare [33]): 10.1%
inhibition (INH) (Hordeum vulgare [34]): 0%
inhibition at 640 µM (Triticum aestivum [35]): 100%
